# Test results published in ChEMBL document CHEMBL4049446 (J Med Chem, 2017).
# Key:
# [1] = test system: Human immunodeficiency virus 1; experiment: Antiviral activity against HIV1 Lai infected in human MT2 cells; assay type: functional, cell-based; details: Human immunodeficiency virus 1, M:B_Lai
# [2] = Inhibition of HIV1 protease expressed in Escherichia coli using 2-aminobenzoyl-Thr-Ile-Nle-Phe(p-N02)-Gln-Arg-NH as substrate preincubated for 5 to 10 mins followed by substrate addition measured after 1 hr by fluorescence assay; parameters: species or system Human immunodeficiency virus 1
# [3] = test system: Human immunodeficiency virus 1; experiment: Antiviral activity against wild type HIV1 NL4-3 infected in human MT4 cells assessed as reduction in p24 Gag protein production after 7 days by chemiluminescent enzyme immunoassay; assay type: functional, cell-based; details: Human immunodeficiency virus 1, NL4-3, MT4, 168 h
# [4] = test system: Human immunodeficiency virus 1; experiment: (§1) Antiviral activity against darunavir-resistant HIV1 derived from 20 passages harboring protease L10I/I15V/K20R/L24I/V32I/M36I/M46L/L63P/V82A/L89M mutant infected in human MT4 cells assessed as reduction in p24 Gag protein production after 7 days by chemiluminescent enzyme immunoassay; assay type: functional, cell-based; details: Human immunodeficiency virus 1, MT4, 168 h
# Summary of the method: (§2)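 MT-4 cells (1×10^4) exposed to 50 TCID50 of wild-type HIV-1 NL4-3 or DRV-selected variants (20, 30 or 51 passages) and cultured with various inhibitor concentrations. IC50 read by p24 assay. Run in triplicate; mean ± 1 standard deviation from three independent experiments.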
# [5] = test system: Human immunodeficiency virus 1; experiment: Antiviral activity against darunavir-resistant HIV1 derived from 30 passages harboring protease L10I/I15V/K20R/L24I/V32I/M36I/M46L/L63P/K70R/V82A/I84V/L89M mutant infected in human MT4 cells assessed as reduction in p24 Gag protein production after 7 days by chemiluminescent enzyme immunoassay; assay type: functional, cell-based; details: Human immunodeficiency virus 1, MT4, 168 h; summary of the method: as §2
# [6] = test system: Human immunodeficiency virus 1; experiment: as §1, with “51” for “20”, “L10I/I15V/K20R/L24I/V32I/L33F/M36I/M46L/I54M/L63P/K70Q/V82I/I84V/L89M” for “L10I/I15V/K20R/L24I/V32I/M36I/M46L/L63P/V82A/L89M”; assay type: functional, cell-based; details: Human immunodeficiency virus 1, MT4, 168 h
# [7] = test system: Human immunodeficiency virus 1; experiment: Ratio of IC50 for darunavir-resistant HIV1 derived from 20 passages harboring protease L10I/I15V/K20R/L24I/V32I/M36I/M46L/L63P/V82A/L89M mutant infected in human MT4 cells to IC50 for wild type HIV1 NL4.3 infected in human MT4 cells; assay type: functional
# Summary of the method: (§3)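 Fold change is the IC50 against each resistant variant divided by the IC50 against wild-type HIV-1 NL4-3, measured in the same triplicate antiviral assays (three independent experiments).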
# [8] = test system: Human immunodeficiency virus 1; experiment: Ratio of IC50 for darunavir-resistant HIV1 derived from 30 passages harboring protease L10I/I15V/K20R/L24I/V32I/M36I/M46L/L63P/K70R/V82A/I84V/L89M mutant infected in human MT4 cells to IC50 for wild type HIV1 NL4.3 infected in human MT4 cells; assay type: functional; summary of the method: as §3
# [9] = test system: Human immunodeficiency virus 1; experiment: Ratio of IC50 for darunavir-resistant HIV1 derived from 51 passages harboring protease L10I/I15V/K20R/L24I/V32I/L33F/M36I/M46L/I54M/L63P/K70Q/V82I/I84V/L89M mutant infected in human MT4 cells to IC50 for wild type HIV1 NL4.3 infected in human MT4 cells; assay type: functional; summary of the method: as §3
# [10] = test system: Human immunodeficiency virus 1; experiment: Antiviral activity against amprenavir-resistant HIV1 NL4-3 harboring protease L10F/V32I/L33F/M46L/I54M/A71V mutant infected in human MT4 cells assessed as reduction in p24 Gag protein production after 7 days by chemiluminescent enzyme immunoassay; assay type: functional, cell-based; details: Human immunodeficiency virus 1, NL4-3, MT4, 168 h
# Summary of the method: (§4)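 Variants are HIV-1 NL4-3 selected in vitro under protease inhibitors: APV, ATV, IDV, LPV, NFV and SQV at 5 µM, TPV at 15 µM. Assays run in triplicate; IC50 given as mean ± 1 standard deviation from three independent experiments.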
# [11] = test system: Human immunodeficiency virus 1; experiment: Antiviral activity against tipranavir-resistant HIV1 NL4-3 harboring protease L10I/L33I/M36I/M46I/I54V/K55R/I62V/L63P/A71V/G73S/V82T/L90M/I93L mutant infected in human MT4 cells assessed as reduction in p24 Gag protein production after 7 days by chemiluminescent enzyme immunoassay; assay type: functional, cell-based; details: Human immunodeficiency virus 1, NL4-3, MT4, 168 h; summary of the method: as §4
# [12] = test system: Human immunodeficiency virus 1; experiment: Ratio of IC50 for saquinavir-resistant HIV1 NL4-3 harboring protease L10I/N37D/G48V/I54V/L63P/G73C/I84V/L90M mutant infected in human MT4 cells to IC50 for wild type HIV1 NL4.3 infected in human MT4 cells; assay type: functional; summary of the method: as §3
# [13] = test system: Human immunodeficiency virus 1; experiment: Antiviral activity against lopinavir-resistant HIV1 NL4-3 harboring protease L10F/V32I/M46I/I47A/A71V/I84V mutant infected in human MT4 cells assessed as reduction in p24 Gag protein production after 7 days by chemiluminescent enzyme immunoassay; assay type: functional, cell-based; details: Human immunodeficiency virus 1, NL4-3, MT4, 168 h; summary of the method: as §4
# [14] = test system: Human immunodeficiency virus 1; experiment: Antiviral activity against nelfinavir-resistant HIV1 NL4-3 harboring protease L10F/K20T/D30N/K45I/A71V/V77I mutant infected in human MT4 cells assessed as reduction in p24 Gag protein production after 7 days by chemiluminescent enzyme immunoassay; assay type: functional, cell-based; details: Human immunodeficiency virus 1, NL4-3, MT4, 168 h; summary of the method: as §4
# [15] = test system: Human immunodeficiency virus 1; experiment: Antiviral activity against saquinavir-resistant HIV1 NL4-3 harboring protease L10I/N37D/G48V/I54V/L63P/G73C/I84V/L90M mutant infected in human MT4 cells assessed as reduction in p24 Gag protein production after 7 days by chemiluminescent enzyme immunoassay; assay type: functional, cell-based; details: Human immunodeficiency virus 1, NL4-3, MT4, 168 h; summary of the method: as §4
# [16] = test system: Human immunodeficiency virus 1; experiment: Antiviral activity against indinavir-resistant HIV1 NL4-3 harboring protease L10F/L24I/M46I/I54V/L63P/A71V/G73S/V82T mutant infected in human MT4 cells assessed as reduction in p24 Gag protein production after 7 days by chemiluminescent enzyme immunoassay; assay type: functional, cell-based; details: Human immunodeficiency virus 1, NL4-3, MT4, 168 h; summary of the method: as §4
# [17] = test system: Human immunodeficiency virus 1; experiment: Antiviral activity against atazanavir-resistant HIV1 NL4-3 harboring protease L23I/E34Q/K43I/M46I/I50L/G51A/L63P/A71V/V82A/T91A mutant infected in human MT4 cells assessed as reduction in p24 Gag protein production after 7 days by chemiluminescent enzyme immunoassay; assay type: functional, cell-based; details: Human immunodeficiency virus 1, NL4-3, MT4, 168 h; summary of the method: as §4
# [18] = test system: Human immunodeficiency virus 1; experiment: Ratio of IC50 for amprenavir-resistant HIV1 NL4-3 harboring protease L10F/V32I/L33F/M46L/I54M/A71V mutant infected in human MT4 cells to IC50 for wild type HIV1 NL4.3 infected in human MT4 cells; assay type: functional; summary of the method: as §3
# [19] = test system: Human immunodeficiency virus 1; experiment: Ratio of IC50 for lopinavir-resistant HIV1 NL4-3 harboring protease L10F/V32I/M46I/I47A/A71V/I84V mutant infected in human MT4 cells to IC50 for wild type HIV1 NL4.3 infected in human MT4 cells; assay type: functional; summary of the method: as §3
# [20] = test system: Human immunodeficiency virus 1; experiment: Ratio of IC50 for indinavir-resistant HIV1 NL4-3 harboring protease L10F/L24I/M46I/I54V/L63P/A71V/G73S/V82T mutant infected in human MT4 cells to IC50 for wild type HIV1 NL4.3 infected in human MT4 cells; assay type: functional; summary of the method: as §3
# [21] = test system: Human immunodeficiency virus 1; experiment: Ratio of IC50 for nelfinavir-resistant HIV1 NL4-3 harboring protease L10F/K20T/D30N/K45I/A71V/V77I mutant infected in human MT4 cells to IC50 for wild type HIV1 NL4.3 infected in human MT4 cells; assay type: functional; summary of the method: as §3
# [22] = test system: Human immunodeficiency virus 1; experiment: Ratio of IC50 for atazanavir-resistant HIV1 NL4-3 harboring protease L23I/E34Q/K43I/M46I/I50L/G51A/L63P/A71V/V82A/T91A mutant infected in human MT4 cells to IC50 for wild type HIV1 NL4.3 infected in human MT4 cells; assay type: functional; summary of the method: as §3
# [23] = test system: Human immunodeficiency virus 1; experiment: Ratio of IC50 for tipranavir-resistant HIV1 NL4-3 harboring protease L10I/L33I/M36I/M46I/I54V/K55R/I62V/L63P/A71V/G73S/V82T/L90M/I93L mutant infected in human MT4 cells to IC50 for wild type HIV1 NL4.3 infected in human MT4 cells; assay type: functional; summary of the method: as §3
SMILES,IC50 [1],Ki [2],IC50 [3],IC50 [4],IC50 [5],IC50 [6],Ratio IC50 [7],Ratio IC50 [8],Ratio IC50 [9],IC50 [10],IC50 [11],Ratio IC50 [12],IC50 [13],IC50 [14],IC50 [15],IC50 [16],IC50 [17],Ratio IC50 [18],Ratio IC50 [19],Ratio IC50 [20],other results
CC(C)(C)NC(=O)[C@@H]1C[C@@H]2CCCC[C@@H]2CN1C[C@@H](O)[C@H](Cc1ccccc1)NC(=O)[C@H](CC(N)=O)NC(=O)c1ccc2ccccc2n1,21 nM,,,,,,,,,,,,,,,,,,,,
CC(C)CN(C[C@@H](O)[C@H](Cc1ccccc1)NC(=O)O[C@H]1CO[C@H]2OCC[C@H]21)S(=O)(=O)c1ccc2nc(NC3CC3)sc2c1,1.9 nM,0.01 nM,2 nM,7.7 nM,30 nM,480 nM,4,15,240,,,,,,,,,,,,
COc1ccc(S(=O)(=O)N(CC(C)C)C[C@@H](O)[C@H](Cc2ccccc2)NC(=O)O[C@H]2C3CO[C@H]4OCC2C4C3)cc1 (some centres not stated),2.7 nM,0.014 nM,,,,,,,,,,,,,,,,,,,
CC(C)CN(C[C@@H](O)[C@H](Cc1ccccc1)NC(=O)O[C@H]1C2CO[C@H]3OCC1C3C2)S(=O)(=O)c1ccc(N)cc1 (some centres not stated),2.8 nM,0.013 nM,3.3 nM,30 nM,340 nM,> 1000 nM,9,103,>303,,,,,,,,,,,,
COc1ccc(S(=O)(=O)N(CC(C)C)C[C@@H](O)[C@H](Cc2ccccc2)NC(=O)O[C@@H]2C3CO[C@H]4OCC2C4C3)cc1 (some centres not stated),> 1000 nM,10.8 nM,,,,,,,,,,,,,,,,,,,
CC(C)CN(C[C@@H](O)[C@H](Cc1ccccc1)NC(=O)O[C@H]1C2CO[C@H]3OCC1C3C2)S(=O)(=O)c1ccc2nc(NC3CC3)sc2c1 (some centres not stated),0.26 nM,0.04 nM,0.39 nM,0.17 nM,1.8 nM,35 nM,0.4,5,90,0.27 nM,0.057 nM,0.08,0.0026 nM,0.028 nM,0.03 nM,0.012 nM,0.19 nM,0.7,0.007,0.03,Ratio IC50 [21]: 0.07; Ratio IC50 [22]: 0.5; Ratio IC50 [23]: 0.15
COC(=O)N[C@H](C(=O)N[C@@H](Cc1ccccc1)[C@@H](O)CN(Cc1ccc(-c2ccccn2)cc1)NC(=O)[C@@H](NC(=O)OC)C(C)(C)C)C(C)(C)C [ATAZANAVIR],,,4.2 nM,,,,,,,3.8 nM,> 1000 nM,121,45 nM,17 nM,510 nM,62 nM,> 1000 nM,0.9,11,15,Ratio IC50 [21]: 4; Ratio IC50 [22]: >238; Ratio IC50 [23]: >238
Cc1cccc(C)c1OCC(=O)N[C@@H](Cc1ccccc1)[C@@H](O)C[C@H](Cc1ccccc1)NC(=O)[C@H](C(C)C)N1CCCNC1=O [LOPINAVIR],,,20 nM,> 1000 nM,> 1000 nM,> 1000 nM,>50,>50,>50,310 nM,> 1000 nM,>50,> 1000 nM,42 nM,> 1000 nM,170 nM,330 nM,16,>50,9,Ratio IC50 [21]: 2; Ratio IC50 [22]: 17; Ratio IC50 [23]: >50
